≈ marks a conversion by molar mass, not a printed value. Calls of active or inactive are those of the source. No cut-off for these calls is given here.
Experiments:
[1] = target: T1, Serine/threonine-protein kinase ATR (Homo sapiens, UniProt Q13535); experiment: Inhibition of ATR in human HCT116 cells assessed as reduction in histone H2AX phosphorylation by Hoechst staining-based immunofluorescence microscopic analysis; format: cell-based
[2] = target: Serine-protein kinase ATM (Homo sapiens, UniProt Q13315); experiment: Inhibition of full-length ATM (unknown origin) using DPSVEPPLSQETFSDKKK peptide as substrate measured after 24 hrs in presence of [gamma-33P] ATP by microbeta liquid scintillation counting analysis
Chain of Serine-protein kinase ATM (Q13315 whole entry): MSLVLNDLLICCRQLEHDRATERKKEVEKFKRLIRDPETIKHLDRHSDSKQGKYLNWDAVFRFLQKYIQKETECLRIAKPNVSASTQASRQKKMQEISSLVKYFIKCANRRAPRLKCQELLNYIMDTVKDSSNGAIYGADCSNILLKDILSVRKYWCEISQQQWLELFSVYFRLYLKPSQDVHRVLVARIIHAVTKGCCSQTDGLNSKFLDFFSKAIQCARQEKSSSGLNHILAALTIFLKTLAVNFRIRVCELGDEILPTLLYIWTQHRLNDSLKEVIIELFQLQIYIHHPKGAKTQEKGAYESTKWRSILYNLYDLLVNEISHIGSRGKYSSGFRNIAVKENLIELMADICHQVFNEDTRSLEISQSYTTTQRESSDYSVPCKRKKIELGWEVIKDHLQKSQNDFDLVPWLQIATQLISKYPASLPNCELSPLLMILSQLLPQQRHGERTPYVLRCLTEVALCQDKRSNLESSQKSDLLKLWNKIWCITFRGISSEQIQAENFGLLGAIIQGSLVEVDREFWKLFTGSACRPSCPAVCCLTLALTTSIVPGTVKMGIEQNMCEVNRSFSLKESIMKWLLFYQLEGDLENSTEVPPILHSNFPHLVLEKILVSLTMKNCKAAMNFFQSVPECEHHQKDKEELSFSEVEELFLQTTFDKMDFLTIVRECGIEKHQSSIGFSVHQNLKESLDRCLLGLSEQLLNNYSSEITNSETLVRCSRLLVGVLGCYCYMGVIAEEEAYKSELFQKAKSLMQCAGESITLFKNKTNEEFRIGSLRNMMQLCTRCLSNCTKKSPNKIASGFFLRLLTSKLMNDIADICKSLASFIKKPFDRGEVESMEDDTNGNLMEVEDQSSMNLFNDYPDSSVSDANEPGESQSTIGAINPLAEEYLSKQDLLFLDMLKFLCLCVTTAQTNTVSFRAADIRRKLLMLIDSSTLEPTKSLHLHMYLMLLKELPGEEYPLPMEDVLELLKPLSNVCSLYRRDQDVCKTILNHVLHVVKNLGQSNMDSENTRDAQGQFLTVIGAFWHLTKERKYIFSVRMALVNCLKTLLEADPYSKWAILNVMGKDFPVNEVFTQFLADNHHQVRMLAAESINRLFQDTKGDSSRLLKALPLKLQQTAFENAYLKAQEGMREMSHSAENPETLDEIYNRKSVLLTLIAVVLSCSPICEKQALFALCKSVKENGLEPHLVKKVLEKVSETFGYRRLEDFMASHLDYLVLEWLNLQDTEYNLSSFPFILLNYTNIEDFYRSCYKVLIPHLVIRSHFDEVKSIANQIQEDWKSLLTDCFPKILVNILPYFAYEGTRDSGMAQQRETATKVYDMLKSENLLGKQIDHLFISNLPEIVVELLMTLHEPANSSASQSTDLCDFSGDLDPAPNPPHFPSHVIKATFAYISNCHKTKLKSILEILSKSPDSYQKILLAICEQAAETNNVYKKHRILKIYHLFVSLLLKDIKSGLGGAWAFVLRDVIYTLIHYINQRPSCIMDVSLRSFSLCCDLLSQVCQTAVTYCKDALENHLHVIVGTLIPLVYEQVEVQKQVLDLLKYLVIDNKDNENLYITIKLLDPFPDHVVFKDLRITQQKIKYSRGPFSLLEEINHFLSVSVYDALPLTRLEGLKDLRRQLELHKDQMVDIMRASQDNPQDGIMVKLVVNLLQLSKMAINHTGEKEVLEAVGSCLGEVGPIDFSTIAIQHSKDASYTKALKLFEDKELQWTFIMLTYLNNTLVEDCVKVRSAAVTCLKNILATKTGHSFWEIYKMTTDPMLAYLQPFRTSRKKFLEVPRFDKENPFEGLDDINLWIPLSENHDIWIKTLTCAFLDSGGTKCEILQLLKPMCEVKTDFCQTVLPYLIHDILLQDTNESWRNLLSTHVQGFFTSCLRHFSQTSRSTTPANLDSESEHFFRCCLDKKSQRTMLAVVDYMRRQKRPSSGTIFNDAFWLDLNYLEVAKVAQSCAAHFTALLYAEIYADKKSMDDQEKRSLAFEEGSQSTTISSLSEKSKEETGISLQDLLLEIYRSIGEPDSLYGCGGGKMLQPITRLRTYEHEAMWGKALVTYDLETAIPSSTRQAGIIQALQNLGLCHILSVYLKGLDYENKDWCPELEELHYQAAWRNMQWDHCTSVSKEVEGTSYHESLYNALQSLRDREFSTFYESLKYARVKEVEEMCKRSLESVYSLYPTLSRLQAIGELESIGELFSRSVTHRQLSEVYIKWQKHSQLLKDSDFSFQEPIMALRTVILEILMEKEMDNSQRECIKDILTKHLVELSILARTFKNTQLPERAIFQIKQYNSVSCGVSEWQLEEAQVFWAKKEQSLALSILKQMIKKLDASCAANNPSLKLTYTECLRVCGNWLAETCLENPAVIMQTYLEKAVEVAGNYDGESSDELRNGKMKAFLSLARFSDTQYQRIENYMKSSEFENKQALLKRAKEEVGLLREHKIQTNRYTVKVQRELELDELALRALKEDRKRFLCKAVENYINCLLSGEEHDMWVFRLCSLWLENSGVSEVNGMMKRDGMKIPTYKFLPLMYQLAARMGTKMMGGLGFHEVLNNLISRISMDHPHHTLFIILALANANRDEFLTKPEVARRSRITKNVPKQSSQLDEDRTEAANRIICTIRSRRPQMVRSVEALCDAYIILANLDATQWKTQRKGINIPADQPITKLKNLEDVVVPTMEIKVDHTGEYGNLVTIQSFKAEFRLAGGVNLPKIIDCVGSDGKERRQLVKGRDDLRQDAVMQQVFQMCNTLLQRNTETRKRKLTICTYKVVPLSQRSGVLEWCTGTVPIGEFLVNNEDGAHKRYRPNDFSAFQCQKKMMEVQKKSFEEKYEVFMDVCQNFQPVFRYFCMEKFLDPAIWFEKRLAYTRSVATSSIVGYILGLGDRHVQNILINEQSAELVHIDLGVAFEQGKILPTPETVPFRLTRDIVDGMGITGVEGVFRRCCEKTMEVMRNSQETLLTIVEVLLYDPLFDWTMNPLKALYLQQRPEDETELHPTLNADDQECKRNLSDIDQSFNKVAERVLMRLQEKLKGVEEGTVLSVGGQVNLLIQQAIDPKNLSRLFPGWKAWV
Method in brief: (§1)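 Radiometric phosphate incorporation assay with full-length kinase (ATR and ATM made in-house; DNA-PK purchased) premixed with buffer and target peptide. Compound added in DMSO over a range of concentrations, final DMSO 7%. Started with [γ-33P]ATP at 25 °C. Stopped with phosphoric acid (final 100 mM) and ATP (final […]), captured on phosphocellulose, washed with 100 mM phosphoric acid, then scintillation counted. Dose-response fitting.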

[3] = target: T1, Serine/threonine-protein kinase ATR; experiment: Inhibition of recombinant human full-length N-terminal Flag epitope-tagged ATR expressed in HEK293T cells using ASELPASQPQPFSAKKK peptide as substrate measured after 24 hrs in presence of [gamma-33P] ATP by microbeta liquid scintillation counting analysis; method in brief: as §1
[4] = target: DNA-dependent protein kinase catalytic subunit (Homo sapiens, UniProt P78527); experiment: Inhibition of purified recombinant human full-length DNA-PK using EPPLSQEAFADLWKKK peptide as substrate measured after 2 hrs in presence of [gamma-33P] ATP by microbeta liquid scintillation counting analysis; method in brief: as §1
[5] = Aqueous solubility of the compound in PBS incubated overnight by UPLC-MS analysis; format: physicochemical
Method in brief: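 Compounds dissolved in DMSO (standard) or in DPBS (10 mM phosphate, 140 mM NaCl) to at most 200 µM. PBS samples sealed, shaken overnight at room temperature, then centrifuged 45 min at 4000 rpm, 22 °C. UV AUC from UPLC-MS compared with the DMSO standard: solubility = AUC(PBS)/AUC(standard) × [standard].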

[6] = target: Tyrosine-protein kinase ABL1 (Homo sapiens, UniProt P00519, T315I); experiment: ATP competitive inhibition of human ABL T315I mutant
[7] = target: Receptor-type tyrosine-protein kinase FLT3 (Homo sapiens, UniProt P36888); experiment: Inhibition of human Flt3
[8] = target: Tyrosine-protein kinase SYK (Homo sapiens, UniProt P43405); experiment: Inhibition of human SYK
[9] = target: Glycogen synthase kinase-3 alpha (Homo sapiens, UniProt P49840); experiment: ATP competitive inhibition of human GSK3alpha
Chain of Glycogen synthase kinase-3 alpha (P49840 whole entry): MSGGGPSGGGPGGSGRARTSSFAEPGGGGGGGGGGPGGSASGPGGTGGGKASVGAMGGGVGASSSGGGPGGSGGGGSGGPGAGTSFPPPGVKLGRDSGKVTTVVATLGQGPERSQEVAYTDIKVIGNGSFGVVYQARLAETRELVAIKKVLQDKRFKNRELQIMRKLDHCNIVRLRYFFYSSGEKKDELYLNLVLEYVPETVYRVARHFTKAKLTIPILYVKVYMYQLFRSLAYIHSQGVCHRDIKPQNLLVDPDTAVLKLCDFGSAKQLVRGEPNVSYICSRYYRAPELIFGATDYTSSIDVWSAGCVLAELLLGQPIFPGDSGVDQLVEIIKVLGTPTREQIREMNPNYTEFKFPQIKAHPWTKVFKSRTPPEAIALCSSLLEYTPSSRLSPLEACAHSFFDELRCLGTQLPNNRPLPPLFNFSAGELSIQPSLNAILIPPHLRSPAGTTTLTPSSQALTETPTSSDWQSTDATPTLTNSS

[10] = test system: HCT-116; experiment: Potentiation of cisplatin-induced antiproliferative activity against human HCT116 cells assessed as reduction in cell viability at < 50 nM measured after 96 hrs by MTS assay; format: functional, cell-based
Method in brief: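 HCT116 cells plated and left to adhere overnight. Compound and cisplatin added the next day at set concentrations, then incubated 96 h. MTS reagent added; absorbance at 490 nm read after 1 h. Synergy and antagonism assessed by MacSynergy analysis.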

[11] = target: Mitogen-activated protein kinase kinase kinase 9 (Homo sapiens, UniProt P80192); experiment: ATP competitive inhibition of human MLK1
[12] = Half life in Sprague-Dawley rat at 10 mg/kg administered as iv infusion for 3 hrs; format: ADME, organism-based; settings: in vivo
Method in brief: (§2)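 Male Sprague-Dawley rats (about 200-350 g), catheterized in jugular and femoral veins under isoflurane; n=3. IV infusion at 3.33 mg/kg/h for 3 h (nominal 10 mg/kg, as free base) in 5% Captisol:2.5% mannitol in water. Jugular blood drawn at 0-51 h, centrifuged 3,000 G, 10 min, 4 °C; plasma collected.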

[13] = target: Receptor-type tyrosine-protein kinase FLT3 (Homo sapiens, UniProt P36888, D835Y); experiment: ATP competitive inhibition of human Flt3 D835Y mutant
[14] = target: Vascular endothelial growth factor receptor 3 (Homo sapiens, UniProt P35916); experiment: ATP competitive inhibition of human Flt4
[15] = target: Voltage-gated inwardly rectifying potassium channel KCNH2 (Homo sapiens, UniProt Q12809); experiment: Inhibition of human ERG
[16] = target: Glycogen synthase kinase-3 beta (Homo sapiens, UniProt P49841); experiment: Inhibition of human GSK3beta
Chain of Glycogen synthase kinase-3 beta (P49841 whole entry, the tested form may be a part): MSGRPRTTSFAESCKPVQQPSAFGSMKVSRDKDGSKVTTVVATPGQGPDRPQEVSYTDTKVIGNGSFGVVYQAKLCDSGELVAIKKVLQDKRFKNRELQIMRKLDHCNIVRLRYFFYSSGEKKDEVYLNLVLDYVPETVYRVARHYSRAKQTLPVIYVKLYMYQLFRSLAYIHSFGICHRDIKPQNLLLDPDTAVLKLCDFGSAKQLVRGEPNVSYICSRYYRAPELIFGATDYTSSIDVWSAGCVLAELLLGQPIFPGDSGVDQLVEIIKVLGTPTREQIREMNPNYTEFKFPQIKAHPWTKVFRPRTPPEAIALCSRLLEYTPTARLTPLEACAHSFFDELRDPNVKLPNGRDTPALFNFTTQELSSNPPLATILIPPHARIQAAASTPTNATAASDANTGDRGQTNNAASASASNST

[17] = Volume of distribution at steady state in Sprague-Dawley rat at 10 mg/kg administered as iv infusion for 3 hrs; format: ADME, organism-based; settings: in vivo, read-out: Vdss; method in brief: as §2
[18] = target: Dual specificity tyrosine-phosphorylation-regulated kinase 2 (Homo sapiens, UniProt Q92630); experiment: ATP competitive inhibition of human DYRK2
[19] = Permeability across apical to basolateral side in human Caco2 cells; format: ADME, cell-based; settings: Caco-2, read-out: permeability
[20] = target: Mast/stem cell growth factor receptor Kit (Homo sapiens, UniProt P10721, D816H); experiment: ATP competitive inhibition of human c-Kit D816H mutant
Chain of Mast/stem cell growth factor receptor Kit (P10721 26-976 D816H limits assumed): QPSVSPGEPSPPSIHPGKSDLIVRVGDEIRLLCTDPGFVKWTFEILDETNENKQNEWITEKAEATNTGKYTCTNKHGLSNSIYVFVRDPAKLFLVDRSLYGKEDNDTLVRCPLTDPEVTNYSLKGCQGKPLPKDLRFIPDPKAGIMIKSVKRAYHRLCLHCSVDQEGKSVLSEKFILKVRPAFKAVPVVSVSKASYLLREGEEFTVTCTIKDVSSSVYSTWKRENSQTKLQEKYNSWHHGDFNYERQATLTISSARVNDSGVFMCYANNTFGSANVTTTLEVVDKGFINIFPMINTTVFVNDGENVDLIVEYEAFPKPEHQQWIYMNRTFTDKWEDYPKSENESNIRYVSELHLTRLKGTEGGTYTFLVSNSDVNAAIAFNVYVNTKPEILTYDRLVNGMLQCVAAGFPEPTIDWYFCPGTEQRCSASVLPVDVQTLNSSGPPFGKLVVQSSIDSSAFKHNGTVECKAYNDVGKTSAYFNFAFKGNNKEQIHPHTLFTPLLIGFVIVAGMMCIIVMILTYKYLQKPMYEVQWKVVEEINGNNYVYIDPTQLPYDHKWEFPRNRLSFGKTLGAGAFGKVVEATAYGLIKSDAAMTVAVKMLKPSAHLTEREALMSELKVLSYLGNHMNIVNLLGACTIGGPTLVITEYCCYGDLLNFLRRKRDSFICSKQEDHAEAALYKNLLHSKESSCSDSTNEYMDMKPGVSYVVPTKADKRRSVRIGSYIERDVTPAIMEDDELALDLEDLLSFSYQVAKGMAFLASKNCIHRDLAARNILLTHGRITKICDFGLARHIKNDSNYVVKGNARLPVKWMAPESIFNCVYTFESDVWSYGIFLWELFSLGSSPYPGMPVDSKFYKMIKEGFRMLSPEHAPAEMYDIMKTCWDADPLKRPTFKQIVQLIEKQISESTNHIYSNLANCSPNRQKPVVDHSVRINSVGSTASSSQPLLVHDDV

[21] = target: Tyrosine-protein kinase Mer (Homo sapiens, UniProt Q12866); experiment: ATP competitive inhibition of human Mer
[22] = target: Cytochrome P450 2D6, Homo sapiens (UniProt P10635); experiment: Inhibition of CYP2D6 (unknown origin)
[23] = target: Tyrosine-protein kinase JAK2 (Homo sapiens, UniProt O60674); experiment: Inhibition of human JAK2
[24] = Dissociation constant, pKa of compound; format: physicochemical
[25] = target: Cytochrome P450 2C9 (Homo sapiens, UniProt P11712); experiment: Inhibition of CYP2C9 (unknown origin); format: ADME
[26] = organism: Homo sapiens; experiment: Selectivity ratio of Ki for purified recombinant human full-length DNA-PK to Ki for recombinant human full-length N-terminal Flag epitope-tagged ATR expressed in HEK293T cells
Method in brief: (§3)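 Ratio of Ki values from the radiometric [γ-33P]ATP phosphocellulose-capture assays with full-length kinases: ATM or DNA-PK Ki over ATR Ki.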

[27] = organism: Homo sapiens; experiment: Selectivity ratio of Ki for full-length ATM (unknown origin) to Ki for recombinant human full-length N-terminal Flag epitope-tagged ATR expressed in HEK293T cells; format: cell-based; method in brief: as §3
[28] = test system: HCT-116; experiment: Potentiation of cisplatin-induced antiproliferative activity against human HCT116 cells assessed as reduction in cell viability at 500 nM measured after 96 hrs by MTS assay; format: functional, cell-based
Method in brief: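 HCT116 cells from ATCC, exponentially growing, plated and left to adhere overnight. Compound and cisplatin added at the indicated concentrations, then incubated 96 h. MTS reagent added and absorbance read at 490 nm after 1 h. Synergy and antagonism assessed with Macsynergy analysis.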

`CCNCc1ccc(-c2cc(-c3nc(-c4ccc(S(=O)(=O)C(C)C)cc4)cnc3N)on2)cc1` gave an IC50 [1] of 76 nM, a Ki [2] of 47 nM and a Ki [3] of 0.21 nM. For the same compound, the Ki [4] was 3350 nM and the solubility [5] was 72 µM (≈ 34.4 µg/mL).

`CC(C)S(=O)(=O)c1ccc(-c2cnc(N)c(-c3noc(-c4ccccc4)n3)n2)cc1` showed an IC50 [1] of 2300 nM, a Ki [2] of 400 nM and a Ki [3] of 5 nM. For the same compound, the Ki [4] was 4000 nM.

With `CC(C)S(=O)(=O)c1ccc(-c2cnc(N)c(-c3cc(-c4ccc(CN)cc4)no3)n2)cc1` the IC50 [1] was > 25000 nM, the Ki [2] was 115 nM and the Ki [3] was 0.27 nM. For the same compound, the Ki [4] was > 4000 nM and the solubility [5] was 12.5 µM (≈ 5.62 µg/mL).

For `CNCc1ccc(-c2cc(-c3nc(-c4ccc(S(=O)(=O)C(C)C)cc4)cnc3N)on2)cc1` [BERZOSERTIB], the Ki [6] was 59 nM, the Ki [7] was 130 nM and the Ki [8] was 190 nM. For the same compound, the Ki [9] was 33 nM, the Activity [10] was “Active” and the Ki [11] was 15 nM. The half-life [12] was 11.6 h, the Ki [13] was 18 nM and the Ki [2] was 44 nM. For the same compound, the Ki [14] was 8 nM, the IC50 [15] was 3000 nM and the Ki [4] was > 4000 nM. It also gave a Ki [16] of 140 nM, a Vd [17] of 21 L/kg and a Ki [18] of 26 nM. It also gave a Papp A→B [19] of 7.2 ×10⁻⁶ cm/s, a solubility [5] of 52 µM (≈ 24.1 µg/mL) and a Ki [20] of 39 nM. For the same compound, the Ki [21] was 30 nM, the IC50 [22] was > 30000 nM and the Ki [23] was 150 nM. The pKa [24] was 8.2 and the IC50 [25] was > 30000 nM.

`CNCc1ccc(-c2cc(-c3nc(-c4ccc(S(=O)(=O)C(C)C)cc4)cnc3N)on2)cc1Cl` showed an IC50 [1] of 130 nM, a Ki [2] of 190 nM and a Ki [3] of 2.4 nM. The Ki [4] was > 4000 nM and the solubility [5] was 1.36 µM (≈ 0.677 µg/mL).

`CNCc1ccc(-c2cc(-c3nc(-c4ccc(S(=O)(=O)C(C)C)cc4)cnc3N)on2)c(Cl)c1` gave an IC50 [1] of 210 nM, a Ki [2] of 93 nM and a Ki [3] of 0.75 nM. It also gave a Ki [4] of 2610 nM and a solubility [5] of 4.4 µM (≈ 2.19 µg/mL).

`CC(C)S(=O)(=O)c1ccc(-c2cnc(N)c(-c3cc(-c4ccc([C@@H](C)N)cc4)no3)n2)cc1` showed an IC50 [1] of 130 nM, a Ki [2] of 105 nM and a Ki [3] of 0.53 nM. The Ki [4] was 1700 nM and the solubility [5] was 45.1 µM (≈ 20.9 µg/mL).

For `CC(C)S(=O)(=O)c1ccc(-c2cnc(N)c(-c3cc(-c4ccc(CNC5CCOCC5)cc4)no3)n2)cc1`, the Ki [2] was 189 nM, the Ki [4] was > 4000 nM and the solubility [5] was 0.8 µM (≈ 0.427 µg/mL). It also gave a pKa [24] of 9.7.

With `CC(C)S(=O)(=O)c1ccc(-c2cnc(N)c(-c3cc(-c4ccccc4)no3)n2)cc1` the Ratio Ki [26] was > 1000, the IC50 [1] was 1100 nM and the Ki [2] was 1400 nM. For the same compound, the Ki [3] was 1 to 1.3 nM, the Ki [4] was > 4000 nM and the Ki [16] was 650 nM. The Ratio Ki [27] was > 1000 and the solubility [5] was < 0.3 µM.

With `CC(C)S(=O)(=O)c1ccc(-c2cnc(N)c(C3CC(c4ccccc4)=NO3)n2)cc1` (racemic) the IC50 [1] was > 2500 nM, the Ki [2] was > 4000 nM and the Ki [4] was > 4000 nM.

For `CS(=O)(=O)c1ccc(-c2cnc(N)c(C(=O)Nc3ccccc3)n2)cc1`, the Activity [28] was “Active”.

For `CC(C)S(=O)(=O)c1ccc(-c2cnc(N)c(-c3nnc(-c4ccccc4)o3)n2)cc1`, the Ratio Ki [26] was > 1000, the IC50 [1] was 410 nM and the Ki [2] was > 10000 nM. It also gave a Ki [3] of 1 nM, a Ki [4] of 8900 nM and a Ki [16] of 22 nM. For the same compound, the Ratio Ki [27] was > 1000.

With `CC(C)S(=O)(=O)c1ccc(-c2cnc(N)c(-c3cc(-c4ccccc4)on3)n2)cc1` the IC50 [1] was 800 nM, the Ki [2] was 1300 nM and the Ki [3] was 2 nM. The Ki [4] was > 4000 nM and the Ki [16] was 530 nM.

In the case of `CC(C)S(=O)(=O)c1ccc(-c2cnc(N)c(-c3cc(-c4ccc([C@H](C)N)cc4)no3)n2)cc1`, the IC50 [1] is reported as 300 nM, the Ki [2] is reported as 82 nM and the Ki [3] is reported as 1.24 nM. It also gave a Ki [4] of 785 nM and a solubility [5] of 27.9 µM (≈ 12.9 µg/mL).

Compound `CC(C)S(=O)(=O)c1ccc(-c2cnc(N)c(C(=O)Nc3ccccc3)n2)cc1` has an IC50 [1] of 1030 nM, a Ki [2] of 4000 nM and a Ki [3] of 4 nM. It also gave a Ki [4] of 2800 nM.

With `CC(C)S(=O)(=O)c1ccc(-c2cnc(N)c(-c3cnc(-c4ccccc4)o3)n2)cc1` the Ki [2] was > 10000 nM, the Ki [3] was 21 nM and the Ki [4] was > 4000 nM.

In the case of `CC(C)S(=O)(=O)c1ccc(-c2cnc(N)c(-c3cn(-c4ccccc4)nn3)n2)cc1`, the IC50 [1] is reported as > 2500 nM, the Ki [2] is reported as 1300 nM and the Ki [4] is reported as > 4000 nM.

For `CC(C)S(=O)(=O)c1ccc(-c2cnc(N)c(-c3nnc(-c4ccccc4)s3)n2)cc1`, the Ratio Ki [26] was > 1000, the IC50 [1] was 1700 nM and the Ki [2] was > 4000 nM. For the same compound, the Ki [3] was 1 nM, the Ki [4] was > 4000 nM and the Ratio Ki [27] was > 1000.

In the case of `CC(C)S(=O)(=O)c1ccc(-c2cnc(N)c(-c3nc(-c4ccccc4)no3)n2)cc1`, the IC50 [1] is reported as > 2500 nM, the Ki [2] is reported as 1350 nM and the Ki [3] is reported as 26 nM. The Ki [4] was > 1600 nM.

In the case of `CC(C)S(=O)(=O)c1ccc(-c2cnc(N)c(-c3ncc(-c4ccccc4)o3)n2)cc1`, the IC50 [1] is reported as > 2500 nM, the Ki [2] is reported as > 10000 nM and the Ki [4] is reported as > 4000 nM.
